Measured values published in ChEMBL document CHEMBL1122878, “New antihistaminic N-heterocyclic 4-piperidinamines. 3. Synthesis and antihistaminic activity of N-(4-piperidinyl)-3H-imidazo[4,5-b]pyridin-2-amines” (1985).

Assays:
Type in all cases: functional
Rattus norvegicus [1] = assay: In vivo antihistaminic activity after 1 hour of subcutaneous administration using 48/80 lethality test in rat.; details: sc
Method in brief: (§1)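 Male inbred Wistar rats, 230–270 g, starved overnight, housed at 21 ± 1 °C and 65 ± 5% RH. Protection was survival at 4 h. ED50 by Finney from five rats per dose, at least three doses in a geometric series 0.0025–40 mg/kg.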

Rattus norvegicus [2] = assay: In vivo antihistaminic activity after 2 hours of oral administration using 48/80 lethality test in rat.; method in brief: as §1
Cavia porcellus [3] = assay: In vivo antihistaminic activity after 48 hr of oral administration using histamine lethality test in guinea pig.
Method in brief: (§2)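 Male albino guinea pigs, 280–360 g. Compound given orally in twofold dose increments 3, 24, 48 or 96 h before an iv challenge with histamine dihydrochloride at 1.25 mg/kg. Protection was survival at 1 h. PD50 with confidence limits by Finney, using 4–6 animals per dose and time point, at least three doses from a geometric series 0.0025–5.0 mg/kg.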

Cavia porcellus [4] = assay: In vivo antihistaminic activity after 3 hr of oral administration using histamine lethality test in guinea pig.; method in brief: as §2
Cavia porcellus [5] = assay: In vivo antihistaminic activity after 24 hr of oral administration using histamine lethality test in guinea pig.; method in brief: as §2
Cavia porcellus [6] = assay: In vivo antihistaminic activity after 24 hr of oral administration using histamine lethality test in guinea pig; method in brief: as §2
Cavia porcellus [7] = assay: In vivo antihistaminic activity after 3 hr of oral administration using histamine lethality test in guinea pig; method in brief: as §2
Cavia porcellus [8] = assay: In vivo antihistaminic activity after 48 hr of oral administration using histamine lethality test in guinea pig; method in brief: as §2
Cavia porcellus [9] = assay: In vivo antihistaminic activity after 96 hr of oral administration using histamine lethality test in guinea pig; method in brief: as §2

SMILES	ED50 (Rattus norvegicus [1]) [mg/kg]	ED50 (Rattus norvegicus [2]) [mg/kg]	other results
Fc1ccc(Cn2c(NC3CCN(C/C=C/c4ccccc4)CC3)nc3cccnc32)cc1	1.25	> 2.5	
c1ccc(Cn2c(NC3CCN(CCC(c4ccccc4)c4ccccc4)CC3)nc3cccnc32)cc1	> 2.5		
c1ccc(CCN2CCC(Nc3nc4cccnc4n3Cc3ccccc3)CC2)cc1	0.08	> 2.5	
Oc1nc2ccccc2n1CCCN1CCC(Nc2nc3cccnc3n2Cc2ccc(F)cc2)CC1	0.63	2.5	
Cc1cccc(C)c1NC(=O)CN1CCC(Nc2nc3cccnc3n2Cc2ccccc2)CC1	> 2.5		
c1ccc(Cn2c(NC3CCN(C4CCCCC4)CC3)nc3cccnc32)cc1	0.63	> 2.5	
O=C(NCCN1CCC(Nc2nc3cccnc3n2Cc2ccccc2)CC1)c1ccc(F)cc1	0.08	1.25	
O=C(CCCN1CCC(Nc2nc3cccnc3n2Cc2ccccc2)CC1)c1ccc(F)cc1	0.31	1.25	
Fc1ccc(Cn2c(NC3CCN(CCCC(c4ccc(F)cc4)c4ccc(F)cc4)CC3)nc3cccnc32)cc1	> 2.5		
CC(C)N1CCC(Nc2nc3cccnc3n2Cc2ccccc2)CC1	0.63	> 2.5	
CN1CCC(Nc2nc3cccnc3n2Cc2ccccc2)CC1	0.08	> 2.5	
CCCCN1CCC(Nc2nc3cccnc3n2Cc2ccccc2)CC1	0.16	> 2.5	
Fc1ccc(Cn2c(NC3CCN(CCc4ccccc4)CC3)nc3cccnc32)cc1	0.31	> 2.5	
CN(C)C(=O)C(CCN1CCC(Nc2nc3cccnc3n2Cc2ccccc2)CC1)(c1ccccc1)c1ccccc1	> 2.5		
C=CCN1CCC(Nc2nc3cccnc3n2Cc2ccccc2)CC1	0.31	> 2.5	
Fc1ccc(Cn2c(NC3CCN(CCc4cccs4)CC3)nc3cccnc32)cc1	0.16	> 2.5	
CN1CCC(Nc2nc3cccnc3n2Cc2ccc(F)cc2)CC1	0.08	> 2.5	
Fc1ccc(OCCCN2CCC(Nc3nc4cccnc4n3Cc3ccccc3)CC2)cc1	1.25	1.25	
CCn1nnn(CCN2CCC(Nc3nc4cccnc4n3Cc3ccc(F)cc3)CC2)c1=O	0.31	> 2.5	
Fc1ccc(Cn2c(NC3CCN(CCCOc4ccccc4)CC3)nc3cccnc32)cc1	0.31	0.31	
c1ccc(Cn2c(NC3CCN(CCN4CCOCC4)CC3)nc3cccnc32)cc1	0.63	2.5	
COc1ccc(CCN2CCC(Nc3nc4cccnc4n3Cc3ccccc3)CC2)cc1	0.16	0.31	
O=C(CCCN1CCC(Nc2nc3cccnc3n2Cc2ccc(F)cc2)CC1)c1ccc(F)cc1	0.04	1.25	
COc1ccc(CCN2CCC(Nc3nc4cccnc4n3Cc3ccc(F)cc3)CC2)cc1	0.31	0.16	ED50 (Cavia porcellus [3]): 0.25 mg/kg; ED50 (Cavia porcellus [4]): 0.16 mg/kg; ED50 (Cavia porcellus [5]): 0.12 mg/kg
Fc1ccc(Cn2c(NC3CCN(CCc4ccccn4)CC3)nc3cccnc32)cc1	0.04	0.31	
C(=C\c1ccccc1)/CN1CCC(Nc2nc3cccnc3n2Cc2ccccc2)CC1	1.25	1.25	
c1ccc(Cn2c(NC3CCN(CC4COc5ccccc5O4)CC3)nc3cccnc32)cc1 (stereo not drawn)	0.63	> 2.5	
OC(COc1ccccc1)CN1CCC(Nc2nc3cccnc3n2Cc2ccccc2)CC1 (stereo not drawn)	0.16	0.63	
c1ccc(Cn2c(NC3CCN(CCOc4ccccc4)CC3)nc3cccnc32)cc1	0.31	1.25	
COc1ccc(CCN2CCC(Nc3nc4ccccc4n3Cc3ccc(F)cc3)CC2)cc1 [ASTEMIZOLE]	0.11	0.11	ED50 (Cavia porcellus [6]): 0.07 mg/kg; ED50 (Cavia porcellus [7]): 0.33 mg/kg; ED50 (Cavia porcellus [8]): 0.04 mg/kg; ED50 (Cavia porcellus [9]): 0.19 mg/kg
